The text below walks through data of ChEMBL document CHEMBL3808340, “Development of Novel 1,2,3,4-Tetrahydroquinoline Scaffolds as Potent NF-κB Inhibitors and Cytotoxic Agents” (ACS Med Chem Lett, 2016).

For experiment [1], the species on record is Homo sapiens. Nature of the experiment: Potency index, ratio of KL-1156 IC50 to compound IC50 for LPS-induced NFkappaB (unknown origin) transcriptional activity expressed in mouse RAW264.7 cells. It is filed as cell-based.
Experiment [2] concerns MDA-MB-231. Nature of the experiment: Cytotoxicity against human MDA-MB-231 cells after 72 hrs by sulforhodamine B assay. In kind it is functional. The following applies: MDA-MB-231, 72 h. A digest of the protocol: (§1)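 Sulforhodamine B staining following the NCI (USA) protocol was used to estimate cell number indirectly in six human cancer lines. GI50 is the concentration giving a 50% decrease in net cell growth, reported as the mean of three experiments.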
On the technique in general: The SRB assay estimates cell density from bound dye.

For experiment [3], the species on record is Homo sapiens. The experiment can be described thus: Potency index, ratio of PDTC IC50 to compound IC50 for LPS-induced NFkappaB (unknown origin) transcriptional activity expressed in mouse RAW264.7 cells. In kind it is cell-based.
The subject of experiment [4] is RAW264.7. The experiment can be described thus: Inhibition of LPS-induced NFkappaB (unknown origin) transcriptional activity expressed in mouse RAW264.7 cells at 100 uM incubated for 16 hrs by SEAP based reporter gene assay relative to control. In kind it is cell-based. For orientation: Reporter assays use an easily measured gene product as a stand-in for the process of interest.

Experiment [5] is described as follows: Inhibition of LPS-induced NFkappaB (unknown origin) transcriptional activity expressed in mouse RAW264.7 cells incubated for 16 hrs by SEAP based reporter gene assay. It is filed as cell-based. The following applies: RAW264.7, 16 h.
Experiment [6] relates to NCI-H23. Nature of the experiment: Cytotoxicity against human NCI-H23 cells after 72 hrs by sulforhodamine B assay. It is filed as functional. The following applies: NCI-H23, 72 h. Put shortly: as §1
Experiment [7] is described as follows: Cytotoxicity against human PC3 cells after 72 hrs by sulforhodamine B assay. It is filed as functional. The following applies: PC-3, 72 h. A digest of the protocol: as §1
The nature of experiment [8]: Cytotoxicity against human NUGC3 cells after 72 hrs by sulforhodamine B assay. In kind it is functional. As to conditions: NUGC-3, 72 h. Put shortly: as §1
Experiment [9] relates to ACHN. The experiment can be described thus: Cytotoxicity against human ACHN cells after 72 hrs by sulforhodamine B assay. It is filed as functional. Put shortly:
as §1

Experiment [10] is described as follows: Cytotoxicity against human HCT15 cells after 72 hrs by sulforhodamine B assay. It is filed as functional. As to conditions: HCT-15, 72 h. Put shortly: as §1

A value given as a limit tells only on which side of the number the result lay.

Broadly, the GI50 is the concentration giving 50% growth inhibition. A high value points to lower sensitivity of the cells. The term inhibition denotes the relative decrease from the control value, in per cent. High values mean strong suppression, low ones little suppression. In general, IC50 refers to the concentration at which inhibition is half-maximal.

Take `O=C(Nc1ccccc1C(F)(F)F)C1CCc2ccccc2N1C(=O)c1ccccc1Cl` (stereo not given): the results for the Ratio IC50 in [1] and in experiment [3] were 58 and 41, respectively. The GI50 in experiment [2] was 2.53 µM; in [6], 2.15 µM; in experiment [7] it was 5.14 µM; in experiment [8], 2.73 µM; in [9], 3.9 µM; in experiment [10], 4.22 µM. In addition, the inhibition in [4] amounted to 82%. Moreover, in experiment [5], it took 0.9 µM to reach half-maximal inhibition (IC50).
In the case of `O=C(Nc1ccccc1O)C1CCc2ccccc2N1C(=O)c1ccccc1` (stereo not given), the values for the Ratio IC50 in [1] and in experiment [3] were 37 and 26, respectively. Besides, the 50% growth inhibitory concentration (GI50) came to 4.21 µM in [2]; 3.49 µM in [6]; 5.69 µM in [7]; 3.78 µM in [8]; 4.26 µM in experiment [9]; 3.83 µM in [10]. The inhibition in [4] is above 100%. In experiment [5], this compound yielded an IC50 of 1.4 µM.
Consider `CCCCCCCCC(=O)N1c2ccccc2CCC1C(=O)Nc1ccccc1C(F)(F)F` (stereo not given), for which the GI50 in experiment [2] came to 3.35 µM; in experiment [6], 4.22 µM; in experiment [7], 4.32 µM; in experiment [8], 6.18 µM; in [9], 8.33 µM; in experiment [10] it was 7.7 µM. This compound registered an inhibition in [4] of 63%. This compound yielded an IC50 in experiment [5] of 27 µM.
As to `O=C(Nc1ccccc1O)C1CCc2ccccc2N1C(=O)c1cccc(Cl)c1` (stereo not given), the GI50 is 10.6 µM in experiment [2]; 11.6 µM in [6]; 23.3 µM in [7]; 11 µM in experiment [8]; 17.2 µM in [9]; 23.1 µM in [10]. The same compound returned an inhibition in experiment [4] of 58%. The midpoint of inhibition in [5], the IC50, lay at 78 µM.
With `O=C(Nc1ccccc1O)C1CCc2ccccc2N1` (stereo not given), the GI50 in [2] is 5.26 µM; in [6], 2.23 µM; in experiment [7] it was 4.31 µM; in experiment [8] it was 2.68 µM; in experiment [9], 3.99 µM; in experiment [10], 5.61 µM. The compound also had an inhibition in experiment [4] of 57%. For the same compound, in experiment [5], half-maximal inhibition (IC50) required 83 µM.
As for `O=C(Nc1ccccc1C(F)(F)F)C1CCc2ccccc2N1C(=O)c1ccc(Cl)cc1` (stereo not given), the Ratio IC50 in experiment [1] came out at 19; in [3], 13. The concentration for 50% growth inhibition (GI50) in experiment [2] was 0.533 µM; in experiment [6], 0.307 µM; in experiment [7] it was 0.786 µM; in [8], 0.551 µM; in experiment [9], 0.824 µM; in experiment [10], 0.839 µM. For the same compound, the inhibition in experiment [4] came out at 92%. The compound also registered an IC50 in [5] of 2.7 µM.
`O=C(Nc1ccc(O)cc1)C1CCc2ccccc2N1` (stereo not given): the GI50 in experiment [2], in experiment [6], in experiment [7], in [8], in experiment [9] and in experiment [10] was above 100 µM in each case. Moreover, the inhibition in [4] was 64%. The same compound had an IC50 in experiment [5] of 65 µM.
In the case of `O=C(Nc1ccccc1C(F)(F)F)C1CCc2ccccc2N1C(=O)c1cccc(Cl)c1` (stereo not given), the Ratio IC50 in experiment [1] came out at 75; in experiment [3] it was 53. The 50% growth inhibitory concentration (GI50) in experiment [2] came to 0.288 µM; in experiment [6], 0.292 µM; in [7], 0.729 µM; in [8] it was 0.754 µM; in [9] it was 0.526 µM; in experiment [10], 0.797 µM. For the same compound, the inhibition in [4] worked out at 90%. Moreover, the half-inhibitory concentration (IC50) in experiment [5] was 0.7 µM.
`CCC(=O)N1c2ccccc2CCC1C(=O)Nc1cc(C(F)(F)F)cc(C(F)(F)F)c1` (stereo not given): the GI50 amounted to 7.28 µM in experiment [2]; 7.82 µM in [6]; 8.54 µM in experiment [7]; 7.22 µM in experiment [8]; 7.72 µM in experiment [9]; 7.62 µM in [10]. In experiment [4], this compound gave an inhibition of 91%. Besides, the IC50 in experiment [5] came to 20 µM.
